The subject of data set [1] is HCV subgenomic replicon (HCV RNA) in MH14 cells. In words: Quantitation of HCV RNA by RT-PCR in MH14 cells. Format: cell-based, Hepatitis C virus. Conditions: for inhibition of HCV RNA replication: 500 μM; for HCV replication reduced: 100 μM. The procedure, abridged: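 MH14 cells carrying a stable HCV subgenomic replicon were kept at 37 °C, 5% CO2 in DMEM with 10% FBS, penicillin/streptomycin, glutamine and 300 μg/ml G418. Cells were grown 60 h with or without test compound dissolved in DMSO. Total RNA was TRIzol-extracted. HCV RNA was reverse-transcribed with an HCV-specific primer and PCR-amplified for 25 cycles (1 min each at 94, 52, 72 °C). GAPDH mRNA served as internal control.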

For a further data set, the target named is HCV NS5B (Hepatitis C virus genotype 1b, UniProt P26663). Description: RdRp assay. The format is biochemical. Conditions: for IC50, inhibition of NS5B RdRp activity in vitro: single isolates; for IC90: read-out: IC90, RdRp activity of HCV NS5B.
The test system of a further data set is MH14 cells. In words: MTT assay. Conditions: for effect on cell growth / influence on cell viability / toxicity: 48 h, MH14 cells; for influence on cell viability: 2 μM and 10 μM; for toxicity: 50 μM and 100 μM.
Data set [2] concerns HCV subgenomic replicon (NS5B, NS5A expression) in MH14 cells. Format: cell-based, Hepatitis C virus. Conditions: for viral replication reduced (first statement, Fig. 4 B, C): cell culture system; for inhibition at 100 µM: Hepatitis C virus, MH14, read-out: inhibition of NS5B. The procedure, abridged:
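MH14 cells with stably replicating HCV subgenomic replicon, grown at 37 °C, 5% CO2 in DMEM with 10% FBS, penicillin/streptomycin, glutamine and 300 μg/ml G418. Cells were exposed to DMSO-dissolved test compound for 48 h, washed, lysed in SDS buffer, boiled, and clarified. Blots were probed with anti-NS5B, NS5A or actin (1:500, overnight, 4 °C), then HRP secondary (1:5,000, 1 h). Chemiluminescent detection used β-actin as the loading control.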

The next data set addresses HCV NS5B (CΔ21) (Hepatitis C virus genotype 1b, UniProt P26663). Description: Fluorescence quenching binding assay. Conditions: for time to binding equilibrium with NS5B (fluorescence quenched): data not shown.
In data set [3] the test system is p53 expression in peripheral blood mononuclear cells (PBMC). In words: p53 expression in peripheral blood mononuclear cells. Format: cell-based.
For data set [4], the system named is tumor suppressor protein, p53. In words: p53 expression. Format: cell-based. Conditions: cells not given.

In the case of `O=C(O)c1ccc(O)c(O)c1` [Compound 1, 3,4-dihydroxybenzoic acid], in data set [1], the “inhibition of HCV RNA replication” value is “inhibited HCV RNA replication only at very high concentrations”. Moreover, the 50% inhibitory concentration (IC50) at HCV NS5B stood at 400 µM. Also, the “effect on cell growth” value with MH14 cells is recorded as “enhanced cellular proliferation”.

For the compound `O=C(O)c1ccc(O)cc1` [Compound 2, 4-hydroxybenzoic acid], the “inhibition of HCV RNA replication” value in data set [1] was “inhibited HCV RNA replication only at very high concentrations”. For the same compound, the “IC50, inhibition of NS5B RdRp activity in vitro” value on HCV NS5B is given as “did not inhibit”. Moreover, in the data set with MH14 cells, the “effect on cell growth” value is recorded as “enhanced cellular proliferation”.

Turning to `O=c1cc(-c2ccc(O)c(O)c2)oc2cc(O)cc(O)c12` [Compound 3, luteolin], the “HCV replication inhibited, judged by HCV RNA level” value (from here on “HCV replication inhibited, judged”) in data set [1] (50 μM) was 50%. Besides, the HCV replication reduced result in data set [1] is reported as “approximately 80%”. Besides, in data set [2] (50 μM), the “viral replication reduced (first statement, Fig. 4 B, C)” value is about 50%. Further, in data set [2], the inhibition at 100 µM is over 90%. In addition, at HCV NS5B, the IC50 worked out at 11.3 µM and the IC90 was 52 µM. In addition, on HCV NS5B (CΔ21), the Kd was found to be 31.5 µM and the “time to binding equilibrium with NS5B (fluorescence quenched)” value (from here on “time to binding equilibrium with NS5B”) was at most 1 min. In data set [3], the “effect on p53 expression” value is recorded as “no effect”. Further, the “effect on tumor suppressor protein p53” value in data set [4] is “strongly up-regulate”. The “cytotoxicity in MH14 cell” value in the data set on MH14 cells was “comparable high cytotoxicity”.

Take `COc1cc(O)c2c(c1)oc(=O)c1c3cc(O)c(O)cc3oc21` [Compound 4, wedelolactone]: the “HCV replication inhibited, judged” value in data set [1] (10 μM) came to 30%. Further, the “HCV replication inhibited, judged” value in data set [1] (50 μM) amounted to 80%. In addition, the “inhibition of NS5B expression” value in data set [2] (10 μM, MH14 cells, 48 h) is on record as over 80%. For the same compound, the “NS5B expression by Western blot” value in data set [2] (50 μM, MH14 cells, 48 h) is “could not detect the expression of NS5B”. On HCV NS5B, the half-inhibitory concentration (IC50) amounted to 7.7 µM; the IC90 came to 32 µM; the “IC50, inhibition of NS5B RdRp activity in vitro” value is on record as “indistinguishable”. Moreover, at HCV NS5B (CΔ21), the Kd was determined as 24.3 µM and the “time to binding equilibrium with NS5B” value was at most 1 min. Also, in the data set with MH14 cells, the “influence on cell viability” value was “no influence on cell viability” and the toxicity result is reported as “toxic”.

As to `O=c1cc(-c2ccc(O)cc2)oc2cc(O)cc(O)c12` [Compound 5, apigenin], the “HCV replication inhibited, judged” value in data set [1] (50 μM) was determined as 50%. Moreover, the HCV replication reduced in data set [1] is given as about 90%. In addition, in data set [2] (50 μM), the “viral replication reduced (first statement, Fig. 4 B, C)” value is on record as about 50%. Moreover, the inhibition at 100 µM in data set [2] was over 90%. The compound also returned an IC50 against HCV NS5B of 175 µM. On HCV NS5B (CΔ21), binding was put at a Kd of 122 µM and the “time to binding equilibrium with NS5B” value is at most 1 min. Also, the “effect on p53 expression” value in data set [3] is listed as “no effect”. Also, the “effect on tumor suppressor protein p53” value in data set [4] was “strongly up-regulate”. Besides, in the data set with MH14 cells, the “cytotoxicity in MH14 cell” value is listed as “comparable high cytotoxicity”, the “influence on cell viability” value was “no influence on cell viability” and the toxicity result is listed as “toxic”.

The record behind these values is paper PMC3511619 (Journal of ethnopharmacology, 2012).
